# Measurements published in ChEMBL document CHEMBL1938394, “Time-dependent slowly-reversible inhibition of monoamine oxidase A by N-substituted 1,2,3,6-tetrahydropyridines” (Bioorg Med Chem, 2011).
# Experiments:
# [1] = biological target: T1, Amine oxidase [flavin-containing] A (Homo sapiens, UniProt P21397); assay: Inhibition of human recombinant MAOA expressed in insect cells using kynuramine substrate after 60 mins
# T1 sequence (P21397 whole entry): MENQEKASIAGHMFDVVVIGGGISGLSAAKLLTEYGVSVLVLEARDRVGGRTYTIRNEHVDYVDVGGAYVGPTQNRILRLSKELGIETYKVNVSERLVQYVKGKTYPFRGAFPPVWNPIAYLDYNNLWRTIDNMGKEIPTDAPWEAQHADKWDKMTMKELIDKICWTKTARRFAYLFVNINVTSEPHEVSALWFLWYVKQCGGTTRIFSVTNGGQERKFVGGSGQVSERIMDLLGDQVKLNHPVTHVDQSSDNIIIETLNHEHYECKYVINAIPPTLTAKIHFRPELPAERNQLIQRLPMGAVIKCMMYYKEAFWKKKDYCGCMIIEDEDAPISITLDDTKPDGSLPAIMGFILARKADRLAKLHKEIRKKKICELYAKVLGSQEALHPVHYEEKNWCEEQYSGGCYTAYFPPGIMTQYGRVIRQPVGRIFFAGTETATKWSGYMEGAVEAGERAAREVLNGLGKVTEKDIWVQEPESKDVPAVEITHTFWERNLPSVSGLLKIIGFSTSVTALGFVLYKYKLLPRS
# [2] = biological target: T1, Amine oxidase [flavin-containing] A; assay: Inhibition of human recombinant MAOA expressed in insect cells assessed as oxidation of kynuramine substrate measured after additional substrate added after 90 mins incubation; settings: 1.5 h
# [3] = biological target: T2, Amine oxidase [flavin-containing] B (Homo sapiens, UniProt P27338); assay: Inhibition of human recombinant MAOB expressed in insect cells using benzylamine hydrochloride as substrate after 30 mins
# T2 sequence (P27338 whole entry): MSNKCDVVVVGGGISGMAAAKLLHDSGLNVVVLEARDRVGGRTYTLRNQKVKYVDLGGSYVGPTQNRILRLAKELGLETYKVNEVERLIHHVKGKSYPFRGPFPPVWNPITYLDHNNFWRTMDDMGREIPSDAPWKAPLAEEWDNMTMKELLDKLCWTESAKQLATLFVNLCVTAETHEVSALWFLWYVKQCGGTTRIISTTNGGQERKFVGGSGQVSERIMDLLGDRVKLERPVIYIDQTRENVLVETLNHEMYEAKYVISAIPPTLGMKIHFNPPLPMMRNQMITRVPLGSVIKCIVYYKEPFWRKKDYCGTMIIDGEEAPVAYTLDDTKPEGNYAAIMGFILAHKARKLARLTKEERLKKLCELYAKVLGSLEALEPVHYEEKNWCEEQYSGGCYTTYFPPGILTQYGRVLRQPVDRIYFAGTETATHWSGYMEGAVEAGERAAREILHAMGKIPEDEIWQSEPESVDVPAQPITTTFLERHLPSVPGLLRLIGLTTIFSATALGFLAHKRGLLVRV
# In short: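 Human recombinant MAO-B (0.01 mg/mL) in 0.1 M isotonic phosphate buffer pH 7.4, inhibitor 0–7000 µM, benzylamine 1000 µM final, 30 min at 37 °C. Stopped with perchloric acid; benzaldehyde measured by reverse-phase HPLC with UV 254 nm. IC50 from sigmoidal log dose–response fit; triplicate, mean ± SD.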
# Homo sapiens = organism: Homo sapiens; assay: Selectivity index, ratio of IC50 for human recombinant MAOB to IC50 for human recombinant MAOA
# In short: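 MAO-A (0.005 mg/mL; 150 μM kynuramine, 60 min, 37 °C, […]) and MAO-B (0.01 mg/mL; 1000 μM benzylamine, 30 min, 37 °C, perchloric acid stop, benzaldehyde by HPLC-UV at 254 nm) in isotonic 0.1 M phosphate pH 7.4. Inhibitor 0–7000 μM. IC50s from sigmoidal log curves in triplicate. SI = MAO-B IC50 / MAO-A IC50.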
# [4] = biological target: T1, Amine oxidase [flavin-containing] A; assay: Inhibition of human recombinant MAOA expressed in insect cells assessed as formation of 4-hydroxyquinoline at 5 uM preincubated for 1 hr before kynuramine substrate measured after 1 hr in presence of sodium borohydride
# In short: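 MAO-A (0.005 mg/mL) preincubated 60 min at 37 °C with inhibitor in isotonic 0.1 M phosphate pH 7.4. NaBH4 (5 μL of 300 mM stock in water) then added and the mix held 15 min at 0 °C. It was dialyzed overnight at 0 °C, then read at 310 nm with 150 μM kynuramine over 60 min at 37 °C. Controls without inhibitor also got borohydride. n = 3.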
# [5] = biological target: T1, Amine oxidase [flavin-containing] A; assay: Noncompetitive inhibition of human recombinant MAO-A assessed as dissociation constant for enzyme-inhibitor-substrate complex by Lineweaver-Burk plot analysis
# [6] = biological target: T1, Amine oxidase [flavin-containing] A; assay: Inhibition of human recombinant MAOA expressed in insect cells assessed as oxidation of kynuramine substrate at 5 uM measured after additional enzyme added after 120 mins incubation; settings: 2 h
# In short: (§1)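 Time course of kynuramine oxidation by recombinant human MAO-A at 37 °C in isotonic 0.1 M phosphate pH 7.4 with or without inhibitor. A second portion of substrate (150 μM kynuramine) was added at 90 min and fresh enzyme at 120 min, with product formation followed throughout.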
# [7] = biological target: T1, Amine oxidase [flavin-containing] A; assay: Inhibition of human recombinant MAOA expressed in insect cells using kynuramine as substrate by Kitz-Wilson plot analysis
# In short: (§2)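 Recombinant human MAO-A preincubated at 37 °C with inhibitor (2–5 μM) or buffer control for 0, 10, 20, 30 or 40 min before kynuramine (150 μM) was added. Activity read after 30 min as % of control, n = 3. Kitz–Wilson slope replot: Ki from reciprocal of x-intercept, kinact from reciprocal of y-intercept.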
# [8] = biological target: T1, Amine oxidase [flavin-containing] A; assay: Inhibition of human recombinant MAOA expressed in insect cells assessed as formation of 4-hydroxyquinoline at 5 uM preincubated for 1 hr before kynuramine substrate measured after 12 hrs of dialysis
# In short: (§3)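 MAO-A (0.005 mg/mL) in 0.1 M sodium phosphate pH 7.4 made isotonic with NaCl, preincubated 1 h at 37 °C without substrate with inhibitor (final volume 1 mL), then dialyzed overnight at 0 °C against 250 mL buffer. Activity in dialysate read as product formation at 310 nm with 150 μM kynuramine over 60 min at 37 °C. 4-Hydroxyquinoline quantified by calibration curve. Means ± SD, n = 3.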
# [9] = biological target: T3, MAO-A (amine oxidase [flavin-containing] A) (Homo sapiens, UniProt P21397); assay: Irreversible inhibition of human recombinant MAOA expressed in insect cells using kynuramine as substrate by Kitz-Wilson plot analysis; settings: probe kynuramine; in short: as §2
# T3 sequence (P21397 whole entry): T1 sequence (P21397 whole entry)
# [10] = biological target: T1, Amine oxidase [flavin-containing] A; assay: Noncompetitive inhibition of human recombinant MAO-A assessed as dissociation constant for enzyme-inhibitor complex by Lineweaver-Burk plot analysis
# [11] = biological target: T1, Amine oxidase [flavin-containing] A; assay: Inhibition of human recombinant MAOA expressed in insect cells assessed as oxidation of kynuramine substrate at 5 uM up to 90 mins; settings: 1.5 h; in short: as §1
# [12] = biological target: T1, Amine oxidase [flavin-containing] A; assay: Time dependent inhibition of human recombinant MAOA expressed in insect cells using kynuramine as substrate at 5 uM preincubated up to 40 mins before kynuramine substrate addition; in short: as §2
# [13] = biological target: T1, Amine oxidase [flavin-containing] A; assay: Inhibition of human recombinant MAOA expressed in insect cells assessed as oxidation of kynuramine substrate at 5 uM measured after additional substrate added after 90 mins incubation; settings: 1.5 h; in short: as §1
# [14] = biological target: T1, Amine oxidase [flavin-containing] A; assay: Inhibition of human recombinant MAOA expressed in insect cells using kynuramine as substrate at 50 uM preincubated up to 40 mins before kynuramine substrate addition measured after 30 mins; settings: 0.5 h
# In short: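 MAO-A preincubated at 37 °C in 0.1 M isotonic phosphate buffer pH 7.4 with inhibitor, or buffer control, for […]. Diluted 50-fold into buffer containing kynuramine, then incubated 30 min. Activity is % of control; mean ± SD, n = 3.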
# [15] = biological target: T1, Amine oxidase [flavin-containing] A; assay: Inhibition of human recombinant MAOA expressed in insect cells assessed as formation of 4-hydroxyquinoline at 0.5 uM preincubated for 1 hr before kynuramine substrate measured after 12 hrs of dialysis; in short: as §3
# [16] = biological target: T1, Amine oxidase [flavin-containing] A; assay: Uncompetitive inhibition of human recombinant MAO-A assessed as dissociation constant for enzyme-inhibitor complex by Lineweaver-Burk plot analysis
# In short: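 Human recombinant MAO-A (0.005 mg/mL) in 0.1 M sodium phosphate pH 7.4 made isotonic with NaCl, 37 °C, 30 min. Initial oxidation rates at four kynuramine levels (50–150 µM) without or with four inhibitor concentrations (range per compound, 5–1000 µM). Ki from Lineweaver–Burk plots and replots by linear regression; triplicate.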
# Mus musculus [17] = assay: Neurotoxicity in C57BL/6J mouse assessed as effect on serotonin level at 25 mg/kg, sc by HPLC analysis; assay type: toxicity, organism-based; set-up: dose 25 mg/kg, route subcutaneous; settings: in vivo
# In short: (§4)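 Female C57BL/6J mice aged 3–4 months, single sc dose, 0.9% saline vehicle, killed 72 h later. Striata homogenised in ice-cold 0.2 M perchloric acid with dihydroxybenzylamine internal standard. Amines measured by C18 reverse-phase HPLC with electrochemical detection, mobile phase pH 3.0.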
# [18] = biological target: T1, Amine oxidase [flavin-containing] A; assay: Inhibition of human recombinant MAOA expressed in insect cells assessed as oxidation of kynuramine substrate at 500 uM measured after additional enzyme added after 120 mins incubation; settings: 2 h
# In short: (§5)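 Recombinant human MAO-A incubated with kynuramine, with or without inhibitor. Product formation followed over time. A second equivalent of substrate (150 µM kynuramine) added at 90 min and fresh enzyme added at 120 min.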
# Mus musculus [19] = assay: Neurotoxicity in C57BL/6J mouse assessed as effect on dopamine level at 25 mg/kg, sc by HPLC analysis; assay type: toxicity, organism-based; set-up: dose 25 mg/kg, route subcutaneous; settings: in vivo; in short: as §4
# [20] = biological target: T1, Amine oxidase [flavin-containing] A; assay: Inhibition of human recombinant MAOA expressed in insect cells assessed as oxidation of kynuramine substrate at 500 uM measured after additional substrate added after 90 mins incubation; settings: 1.5 h; in short: as §5
# Mus musculus [21] = assay: Neurotoxicity in C57BL/6J mouse assessed as increase of striatal GFAP level at 25 mg/kg, sc after 72 hrs by ELISA; assay type: toxicity, organism-based; set-up: dose 25 mg/kg, route subcutaneous; settings: in vivo
# In short: (§6)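 Female C57BL/6J mice aged 3–4 months, single sc dose, 0.9% saline vehicle, killed 72 h post-dose. Striatum homogenised in hot 1% SDS. GFAP or TH measured by detergent-based sandwich ELISA.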
# [22] = biological target: T1, Amine oxidase [flavin-containing] A; assay: Inhibition of human recombinant MAOA expressed in insect cells assessed as formation of 4-hydroxyquinoline at 500 uM preincubated for 1 hr before kynuramine substrate measured after 1 hr in presence of sodium borohydride
# In short: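 MAO-A preincubated 60 min at 37 °C with inhibitor, no substrate. Then 5 µL of 300 mM NaBH4 added and held 15 min at 0 °C. Dialysed overnight at 0 °C against 0.1 M isotonic phosphate buffer pH 7.4. Residual activity: 4-hydroxyquinoline formation at 310 nm with 150 µM kynuramine, 60 min, 37 °C; n = 3.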
# [23] = biological target: T1, Amine oxidase [flavin-containing] A; assay: Inhibition of human recombinant MAOA expressed in insect cells assessed as oxidation of kynuramine substrate at 500 uM up to 90 mins; settings: 1.5 h; in short: as §5
# Mus musculus [24] = assay: Neurotoxicity in C57BL/6J mouse assessed as reduction of striatal tyrosine hydroxylase level at 25 mg/kg, sc after 72 hrs by ELISA; assay type: toxicity, organism-based; set-up: dose 25 mg/kg, route subcutaneous; settings: in vivo; in short: as §6
structure (smiles),measurement,setting,value
COc1ccc(CCN2CC=CCC2)cc1OC,IC50,[1],111 µM
same,inhibition (INH),[2],Not Active
same,IC50,[3],1360 µM
same,Ratio IC50,Homo sapiens,12.3
Clc1ccc(OCCCN2CC=CCC2)c(Cl)c1,inhibition (INH),[4],Active
same,IC50,[1],2.6 µM
same,Ki,[5],0.9 µM
same,inhibition (INH),[6],Active
same,Ki,[7],7.4 µM
same,inhibition (INH),[8],Active
same,kinact,[9],0.002 s⁻¹
same,IC50,[3],66.4 µM
same,Ki,[10],2.2 µM
same,inhibition (INH),[11],Active
same,Ratio IC50,Homo sapiens,25.4
same,TDI,[12],Active
same,inhibition (INH),[13],Active
O=[N+]([O-])c1ccc(CCN2CC=CCC2)cc1,IC50,[1],37.8 µM
same,inhibition (INH),[2],Not Active
same,inhibition (INH),[14],Active
same,IC50,[3],272 µM
same,Ratio IC50,Homo sapiens,7.2
C#CCN(C)CCCOc1ccc(Cl)cc1Cl [CLORGILINE],inhibition (INH),[15],Active
C1=CCN(CCc2ccccc2)CC1,IC50,[16],45.4 µM
same,Ki,[16],9.2 µM
same,Activity,Mus musculus [17],Non-toxic
same,IC50,[1],41.3 µM
same,inhibition (INH),[18],Active
same,Activity,Mus musculus [19],Non-toxic
same,inhibition (INH),[20],Active
same,inhibition (INH),[14],Active
same,Activity,Mus musculus [21],Non-toxic
same,inhibition (INH),[22],Not Active
same,inhibition (INH),[23],Active
same,IC50,[3],1180 µM
same,Activity,Mus musculus [24],Non-toxic
same,Ratio IC50,Homo sapiens,28.7
Fc1ccc(CCN2CC=CCC2)cc1,IC50,[1],27.3 µM
same,inhibition (INH),[2],Not Active
same,IC50,[3],5270 µM
same,Ratio IC50,Homo sapiens,193
